Test [1] in a line: Inhibition of [3H]25-6981 binding to N-methyl-D-aspartate glutamate receptor 2B of rat brain.
Test [2] deals with T1, Muscarinic acetylcholine receptor M1 (Rattus norvegicus, UniProt P08482).
T1 sequence (P08482 whole entry): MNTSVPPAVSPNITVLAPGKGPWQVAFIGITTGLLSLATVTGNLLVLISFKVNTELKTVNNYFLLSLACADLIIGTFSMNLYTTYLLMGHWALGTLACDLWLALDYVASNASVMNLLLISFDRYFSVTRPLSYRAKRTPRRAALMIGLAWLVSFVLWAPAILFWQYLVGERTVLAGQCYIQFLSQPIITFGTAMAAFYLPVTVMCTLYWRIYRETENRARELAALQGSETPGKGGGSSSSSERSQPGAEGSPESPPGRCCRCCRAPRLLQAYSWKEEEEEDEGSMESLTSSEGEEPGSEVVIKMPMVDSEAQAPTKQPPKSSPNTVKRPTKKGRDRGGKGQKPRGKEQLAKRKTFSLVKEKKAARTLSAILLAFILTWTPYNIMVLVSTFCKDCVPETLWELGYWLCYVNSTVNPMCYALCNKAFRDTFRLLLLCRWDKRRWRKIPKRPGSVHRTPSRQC
Briefly: Binding affinity towards Muscarinic acetylcholine receptor M1 in […] using [3H]pirenzepine as radioligand.

Test [3] can be described thus: Binding affinity towards N-methyl-D-aspartate (NMDA) receptor in rat brain using [3H]-25-6981 as radioligand. In kind it is tissue-based.
In test [4] the target is T2, Adrenergic receptor alpha-1 (Rattus norvegicus, UniProt P15823+P23944+P43140).
T2 sequence (P15823 whole entry): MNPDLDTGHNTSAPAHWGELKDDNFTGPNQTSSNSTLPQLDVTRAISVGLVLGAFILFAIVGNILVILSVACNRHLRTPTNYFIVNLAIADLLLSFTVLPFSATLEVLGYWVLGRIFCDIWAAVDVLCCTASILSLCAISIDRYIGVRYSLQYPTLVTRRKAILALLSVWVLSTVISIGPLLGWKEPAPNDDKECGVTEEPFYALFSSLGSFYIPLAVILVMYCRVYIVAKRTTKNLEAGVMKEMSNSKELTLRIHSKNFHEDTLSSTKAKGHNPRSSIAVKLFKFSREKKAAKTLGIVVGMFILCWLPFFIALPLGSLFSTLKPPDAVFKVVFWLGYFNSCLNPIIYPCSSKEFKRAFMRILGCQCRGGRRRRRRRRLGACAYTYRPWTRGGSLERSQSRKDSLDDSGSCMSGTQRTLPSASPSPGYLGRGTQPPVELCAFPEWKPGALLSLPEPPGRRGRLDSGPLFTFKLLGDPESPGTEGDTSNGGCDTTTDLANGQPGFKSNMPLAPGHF
T2 sequence (P23944 whole entry): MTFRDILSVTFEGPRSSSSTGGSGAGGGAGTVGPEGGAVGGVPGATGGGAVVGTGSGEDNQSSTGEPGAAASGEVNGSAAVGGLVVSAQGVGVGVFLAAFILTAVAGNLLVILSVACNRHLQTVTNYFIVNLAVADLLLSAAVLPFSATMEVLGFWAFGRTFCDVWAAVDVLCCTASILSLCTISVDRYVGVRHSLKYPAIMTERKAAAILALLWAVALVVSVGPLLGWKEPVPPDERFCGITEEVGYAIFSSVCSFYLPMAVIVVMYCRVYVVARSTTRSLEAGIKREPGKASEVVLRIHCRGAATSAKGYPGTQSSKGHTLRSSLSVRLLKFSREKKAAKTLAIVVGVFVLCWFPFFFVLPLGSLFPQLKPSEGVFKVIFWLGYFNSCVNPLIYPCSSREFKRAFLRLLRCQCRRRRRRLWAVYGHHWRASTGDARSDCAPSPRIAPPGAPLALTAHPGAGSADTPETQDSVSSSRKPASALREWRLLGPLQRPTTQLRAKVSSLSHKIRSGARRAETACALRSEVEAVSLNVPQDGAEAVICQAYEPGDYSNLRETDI
T2 sequence (P43140 whole entry): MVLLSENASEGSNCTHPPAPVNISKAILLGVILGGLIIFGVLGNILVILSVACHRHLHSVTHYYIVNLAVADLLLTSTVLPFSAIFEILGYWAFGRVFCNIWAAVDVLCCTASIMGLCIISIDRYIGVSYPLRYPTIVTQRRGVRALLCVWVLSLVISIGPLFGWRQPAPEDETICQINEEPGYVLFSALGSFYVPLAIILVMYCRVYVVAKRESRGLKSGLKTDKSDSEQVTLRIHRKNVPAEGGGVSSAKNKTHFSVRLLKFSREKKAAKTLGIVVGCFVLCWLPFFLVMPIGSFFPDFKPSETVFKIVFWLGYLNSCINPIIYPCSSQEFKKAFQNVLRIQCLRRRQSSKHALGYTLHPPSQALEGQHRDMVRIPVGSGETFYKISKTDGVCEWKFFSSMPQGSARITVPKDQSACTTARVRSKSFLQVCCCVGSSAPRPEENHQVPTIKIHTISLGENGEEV
Kind of test: Binding affinity towards alpha receptor in rat brain using [3H]prazosin as radioligand. In kind it is tissue-based.

A further test has as its system Mus musculus. Briefly: In vivo effective dose in mice after intraperitoneal administration using standard sound induced seizures assay. It counts as functional. The settings on record: ip. Put shortly:
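DBA/2 mice; compound given intraperitoneally 30 min before sound-induced seizure testing; ED50 in mg/kg.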

Test [5] deals with T1, Muscarinic acetylcholine receptor M1. Kind of test: Binding affinity towards muscarinic acetylcholine receptor M1 in […] using [3H]pirenzepine as radioligand.
Test [6] has as its target T2, Adrenergic receptor alpha-1. Briefly: Binding affinity towards Alpha-1 adrenergic receptor in rat brain using [3H]prazosin. It counts as tissue-based.

Molecules are shown by their SMILES. pKi: −log10 of the molar value.

`Clc1ccc2c(c1)CCN(c1ccncc1)C2`: the pKi in test [1] is 6.64.
As for `Cc1cc(N2CCc3ccccc3C2)cc(N)n1`, the pKi was 5.59 in test [2] and 8.40 in test [3]. Further, the Ki in test [4] worked out at 1500 nM.
The like results for `CCOC(=O)C(=O)Nc1cc(N2CCc3ccccc3C2)cc(C)n1` were, in that order, 4.96, 8.10 and 12000 nM.
`Cc1cc(N2CCc3ccccc3C2)cc(NC(=O)CO)n1`: the pKi in test [2] is 4.22; in test [3] it was 7.82. For the same compound, the Ki in test [4] is recorded as 20000 nM.
Take `Cc1cc(N2CCc3ccccc3C2)ccn1`: the pKi in test [3] is 8.10. The same compound registered a Ki in test [4] of 5700 nM.
Regarding `Clc1cccc2c1CCN(c1ccncc1)C2`, in the test with Mus musculus, it took a dose of 2 mg/kg to reach the 50% effect level (ED50). Further, the negative logarithm of the Ki (pKi) in test [5] was 6.18; in test [1], 8.10. For the same compound, in test [6], the Ki amounted to 1500 nM.
Compound `COc1cc2c(cc1OC)CN(c1ccncc1)CC2` showed a pKi in test [1] of 4.55.
In the test on Mus musculus, `Cc1cc(N2CCc3ccccc3C2)cc(NCCO)n1` had a median effective dose (ED50) of 18 mg/kg. The pKi in test [2] was 5.17; in test [3], 8.70. Moreover, the Ki in test [4] is 3500 nM.
With `OCCNc1cc(N2CCc3ccccc3C2)c2ccccc2n1`, the pKi is 5.17 in test [2] and 7.66 in test [3]. The same compound showed an inhibition constant (Ki) in test [4] of 1700 nM.
Consider `C[C@@H]([C@H](O)c1ccc(O)cc1)N1CCC(Cc2ccccc2)CC1` [(R,S)-IFENPRODIL], for which the 50% effective dose (ED50) with Mus musculus was found to be 16 mg/kg. For the same compound, in test [6], the Ki turned out to be 12 nM.
As for `CC1CN(c2ccncc2)Cc2ccccc21` (stereo not given), the pKi in test [5] was 6.05; in test [1], 7.60. The compound further showed a Ki in test [6] of 2200 nM.
With `c1ccc2c(c1)CCN(c1ccnc3ccccc13)C2`, the ED50 with Mus musculus amounted to 25 mg/kg. Also, the values for the pKi in test [5] and in test [1] were 5.59 and 7.54, respectively. The compound further yielded a Ki in test [6] of 3200 nM.
On to `Cc1cc(N2CCc3ccccc3C2)c2ccccc2n1`, for which, in test [1], the pKi was 7.12.
`Clc1ccc2c(c1)CN(c1ccncc1)CC2`: the results for the pKi in test [5] and in test [1] were 6.00 and 7.43, respectively. The Ki in test [6] was 1300 nM.
`Nc1cc(N2CCc3ccccc3C2)c2ccccc2n1` had a pKi in test [3] of 7.72. Moreover, in test [4], the inhibitory constant (Ki) stood at 120 nM.
Compound `OCCNc1ccnc(N2CCc3ccccc3C2)c1` gave an ED50 with Mus musculus of 13 mg/kg. Also, the pKi in test [1] was 8.70. The compound also came in with a Ki in test [6] of 2300 nM.
For `Clc1cccc2c1CN(c1ccncc1)CC2`, the pKi in test [5] was 6.19; in test [1] it was 7.59. In test [6], this compound displayed a Ki of 3800 nM.
On to `Nc1cc(N2CCc3ccccc3C2)ccn1`, for which the figures for the pKi in test [2] and in test [3] were 6.40 and 8.70, respectively. The Ki in test [4] was 2100 nM.
Take `c1ccc2c(c1)CCN(c1ccncc1)C2`: the ED50 in the test on Mus musculus was determined as 3 mg/kg. Besides, the pKi in test [5] was 6.14; in test [1] it was 8.10. In addition, the inhibition constant (Ki) in test [6] turned out to be 5800 nM.
In the test with Mus musculus, `OCCNc1cc(N2CCc3ccccc3C2)nc2ccccc12` had an ED50 of less than 12 mg/kg. Also, the pKi in test [1] was 8.46. In test [6], this compound yielded a Ki of 430 nM.

These data come from ChEMBL document CHEMBL1136393, “4-(3,4-dihydro-1H-isoquinolin-2yl)-pyridines and 4-(3,4-dihydro-1H-isoquinolin-2-yl)-quinolines as potent NR1/2B subtype selective NMDA receptor antagonists” (Bioorg Med Chem Lett, 2003).
